Source: PubChem (several laboratories)
In the library only some 1.5% were active in any assay of this set; here they are far more common.
Rpn11 block: Rpn11 (human) deubiquitinase inhibition. actives 0.59% (n = 360,000). AID 588493. calls only at 20 µM. O00487. human 26S proteasome, Ub4-pepOG fluorescence polarization; 20S core pre-blocked with epoxomicin;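 active = inhibition at 20 µM, scaled to each plate's controls, above about 33%, limit read from the data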
TPT1 inhibitor: inhibitors of Candida albicans tRNA 2'-phosphotransferase TPT1 | recombinant caTPT1, FP RNA substrate dephosphorylation | inhibition, % at 5 µM | actives 0.81% (n = 300,000);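 active = inhibition above the mean of all tested compounds plus 3 SD, set per screening campaign, cut at about 24% in these data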;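 note: plate controls were DMSO alone for no effect and ferristatin control at 100 nM for full effect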
HNF4A DNA FP: change in binding of human HNF4 alpha to DNA | activity change, % at 10 µM | actives 0.3% (n = 360,000) | HNF4a-FITC DNA binding, fluorescence polarization, 1 h | AID 1224865; in the data active = activity change above about 30%, passing the limit was not always enough
CSN deneddyl inh: blocks human CSN-mediated cullin deneddylation. inhibition, % at 12.5 µM. AID 651999. Purified CSN, SCF-Nedd8-OG deneddylation, fluorescence polarization. actives 0.38% (n = 360,000);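 active = pattern-corrected inhibition above about 35%, with an unprinted fluorescence ratio check between 0.5 and 1.5, limit read from the data, passing the limit was not always enough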;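 note: 0% = enzyme with substrate and 100% = substrate without enzyme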
Target sequence (Q92905 whole entry, looked up, one chain of several): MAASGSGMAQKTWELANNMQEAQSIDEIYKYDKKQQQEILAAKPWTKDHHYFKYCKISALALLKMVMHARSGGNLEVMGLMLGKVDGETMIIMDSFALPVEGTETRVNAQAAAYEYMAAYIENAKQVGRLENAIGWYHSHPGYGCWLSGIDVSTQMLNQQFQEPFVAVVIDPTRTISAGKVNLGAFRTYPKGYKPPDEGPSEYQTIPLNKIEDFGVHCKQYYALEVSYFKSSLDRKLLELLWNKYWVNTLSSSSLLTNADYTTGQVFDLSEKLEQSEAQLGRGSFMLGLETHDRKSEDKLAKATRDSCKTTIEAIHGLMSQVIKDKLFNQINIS
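Test system: purified human Csn5 enzyme expressed in HEK293T cells. Amount: 0.24 nM enzyme. Reagent: SCFSkp2-Nedd8OG substrate at 10 nM final. Schedule: 90 min incubation of compound, enzyme and substrate at room temperature. Detection: fluorescence polarization. Read-out: % inhibition of substrate cleavage by Csn5.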
Active calls of the source: *; i = inactive; x = no result shown; + = active, no number.

SMILES	Rpn11 block	TPT1 inhibitor	HNF4A DNA FP	CSN deneddyl inh
CSc1ccc(/C=C(\C#N)C(=O)NC2CCCCC2)cc1	i	-3	0	-1
Cc1oc(-c2ccc(F)cc2)cc1-c1nn2c(-c3ccoc3C)nnc2s1	x	17	-40	39*
O=Cc1ccc2oc3nc4n(c(=O)c3c(=O)c2c1)CCCS4	x	-4	-32	45*
CN(C)/C=C(\C#N)S(=O)(=O)c1ccccc1	i	0	-1	-6
O=C(c1cnn2c(C(F)(F)F)cc(-c3ccc4c(c3)OCO4)nc12)N1CCCCC1	i	-1	-2	-3
COc1ccc(-n2c(SCC(=O)NCc3ccco3)nc3sc4c(c3c2=O)CCN(C)C4)cc1	i	14	-15	2
COC(=O)C1CCN(C2CN(C3CCCCC3)S(=O)(=O)C2)CC1 (centres undefined)	i	x	2	1
CC(=O)c1ccccc1NC(=O)COC(=O)CCC1CCCC1	i	x	-5	2
COc1cccc2cc(C(=O)NNC(=O)c3ccc(Br)cc3)c(=O)oc12	i	1	1	110*
C=CC(=O)Nc1ccc(Nc2nc(NC3CCC(N(C)C)CC3)nc3c2ncn3C(C)C)cc1 (centres undefined)	i	x	18	37*
CCN(CC(=O)N1CCC(C(N)=O)CC1)S(=O)(=O)c1cc(Cl)ccc1Cl	i	x	-5	-1
O=C(Nc1cccc(-c2nc3ccccc3o2)c1)c1ccc(N2C(=O)C3C4C=CC(C4)C3C2=O)cc1 (centres undefined)	i	0	0	-4
CCOC(=O)C1=C(O)/C(=C/c2ccc(-c3ccccc3C(=O)O)o2)SC1=Nc1ccc(C)cc1	x	x	58*	50*
COc1ccc(N2C(=O)[C@@H]3[C@H](C2=O)[C@H]2c4ccccc4C=CN2[C@@H]3C(=O)Nc2ccccc2)cc1	x	102*	101	-68
COCCCn1c(=O)/c(=C\c2ccc(OC(F)F)c(OC)c2)s/c1=C(/C#N)C(=O)NCCOC	x	14	74*	57*
O=C(CCNC(=O)c1ccccc1Cl)NCc1cccnc1	i	3	3	-6
O=C(CSc1nnc2scc(-c3ccccc3)n12)Nc1nsc(-c2ccc(Cl)cc2)n1	i	3	-7	47*
N#CC1=C(N)SC(N)=C(C#N)C1c1ccoc1	x	32*	x	x
Cc1ccc(/C=C2\SC(=S)N(/N=C/c3cc([N+](=O)[O-])ccc3O)C2=O)o1	+	7	-44	56*
CC(=O)NC1CC2CCCC(C1)N2C(=O)Nc1ccc(Cl)c(C(F)(F)F)c1 (centres undefined)	i	-3	30*	4
Cc1ccc(/C=C/C(=O)Nc2cc(S(=O)(=O)N3CCOCC3)ccc2N2CCOCC2)cc1	i	x	1	1
Cc1nnc(NC(=O)c2sc3nc(-c4cccs4)cc(C(F)(F)F)c3c2N)s1	x	47*	68	106*
CCCCCCNC(=O)O[C@H]1C[C@@H]2C(=O)N(c3ccccc3)C(=O)[C@@H]2[C@@H]2CN(S(=O)(=O)c3ccc(C)cc3)C[C@]12O	i	x	7	-3
Cc1ccc(Nc2nc(N)nc(CSc3nnnn3-c3ccccc3)n2)cc1	i	-2	-5	41*
CN(Cc1cccnc1)C(=O)c1cc(S(=O)(=O)Nc2ccccc2F)ccc1Cl	i	x	-3	4
SMILES	Rpn11 block	TPT1 inhibitor	HNF4A DNA FP	CSN deneddyl inh
CCOC(=O)c1cc(NC(=O)c2ccccc2)c(=O)oc1C(F)(F)F	i	x	46*	14
CCCSC1=N/C(=C\c2ccc([N+](=O)[O-])o2)C(=O)S1	+	x	-24	39
C/C=C/c1ccc(OCCOCCNCc2ccccc2)c(OC)c1	i	1	1	6
CCCC(CCC)C(=O)Nc1cccc(-c2cn3c(n2)SCC3)c1	i	1	38*	-4
CC(=O)c1cn(CC(=O)NCc2ccco2)c2ccccc12	i	-2	2	3
O=C(NC1CCCCC1)C(c1ccccc1F)n1c(=O)c(-c2ccco2)nc2ccccc21 (centres undefined)	x	x	34*	20
CCOC(=O)c1cc2c(=O)n3ccccc3nc2n(Cc2ccc(Cl)cc2)c1=N	x	x	17	42*
O=C(O)CCC(=O)Nc1cccc(C(=O)Nc2ccc(Br)cc2)c1	i	3	80*	-4
Cc1ccccc1CN1C(=O)C(C)S/C1=N/N=C/c1ccco1 (centres undefined)	i	2	-5	3
CCC(CC)Nc1ccc(C(CC(N)=O)NC(=O)c2ccccc2)cc1[N+](=O)[O-] (centres undefined)	i	-2	3	-5
COc1ccc(C(CC(=O)N2CCCC2)c2c(OC)cc(OC)c3c(-c4ccccc4)cc(=O)oc23)cc1 (centres undefined)	i	2	-11	36*
Cc1cccc2sc(NNC(=O)c3cc(=O)c4ccccc4o3)nc12	i	13	5	10
CN(C)N1C(=O)CC(C)(c2ccc([N+](=O)[O-])cc2)C1=O (centres undefined)	i	-2	0	-2
CC=CC1OCC(CC)C(CCC)O1 (centres undefined)	i	x	-3	1
Nc1sc(-c2ccccc2)cc1C(=O)NCCc1ccc(Cl)cc1	x	x	56*	9
O=C(Nc1ccc(N2CCOCC2)cc1N1CCOCC1)c1ccc([N+](=O)[O-])cc1	i	2	3	74*
C=CCn1c(SCc2ccc3c(c2)OCO3)nc2scc(-c3ccco3)c2c1=O	i	0	-24	57*
O=C(Cc1cccc(NC(=O)C2CCCN(C(=O)C3CCCCC3)C2)c1)Nc1ccc(C(=O)N2CCOCC2)cc1 (centres undefined)	i	x	-4	2
Cc1cccc(NC(=O)/C=C/c2ccc([N+](=O)[O-])s2)c1	i	0	24	-5
CC(C)CC1=C/C(=C/c2ccc(-c3ccccc3)o2)C(=O)O1	+	8	-17	38*
N=C1/C(=C/c2cccn2Cc2ccc(F)cc2)C(=O)N=C2SC=CN12	i	3	4	10
COC(=O)c1sccc1NC(=O)c1ccc(C#N)cc1	+	1	3	9
O=C(NCC(F)(F)F)c1ccc(S(=O)(=O)Nc2ccccc2N2CCCC2)cc1	+	x	27	73*
CN(C)c1ccc(/C=C(\NC(=O)c2ccccc2)C(=O)NCc2ccncc2)cc1	i	9	4	9
COc1ccccc1CCn1cnc(C)c1CC(C)C	x	x	3	62*
SMILES	Rpn11 block	TPT1 inhibitor	HNF4A DNA FP	CSN deneddyl inh
COC(=O)N/N=C(\CCC(=O)O)c1cccs1	i	0	4	90*
O=C(N=Nc1c(O)[nH]c2ccc(F)cc12)C1COc2ccccc2O1 (centres undefined)	i	-4	1	0
CCOc1cc(/C=N/NC(=O)c2nnn(-c3nonc3N)c2C)ccc1OCc1ccc(C)cc1	i	x	25	41*
COc1cc(/C=N/n2c(-c3ccc4c(c3)NC(=O)CO4)csc2=Nc2cccc(C)c2)ccc1O	i	-1	5	4
CC1(C)CC(=O)C(N=Nc2cc(Cl)c(Cl)c(Cl)c2)=C(O)C1	i	-5	1	2
O=C(CSc1nnc(COc2ccc(Cl)cc2)o1)Nc1ccc(N2CCOCC2)cc1	i	x	1	4
CNC(=S)NNC(=O)CNc1ccc(C)c(Cl)c1	i	-3	53*	-3
